Results reported in ChEMBL document CHEMBL2040714, “Synthesis of methylated quercetin derivatives and their reversal activities on P-gp- and BCRP-mediated multidrug resistance tumour cells” (Eur J Med Chem, 2012).
pIC50: −log10 of the molar value.

Assays:
[1] = Cytotoxicity against human LCC-6 cells after 5 days by MTS assay; assay type: cell-based; conditions: LCC-6, 120 h
Method in brief: (§1)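 Cells seeded in 96-well plates (6000/well for LCC6 and LCC6MDR) and exposed to a range of derivative concentrations, dissolved in DMSO at no more than 1% final, for 5 days at 37 °C. Viability read by MTS; IC50 taken from dose–response curves. Three repeats, mean ± SEM. LCC6 lines grown in DMEM with 10% heat-inactivated FBS; L929 is a mouse fibroblast line.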

[2] = Cytotoxicity against multidrug resistant human LCC6MDR cells after 5 days by MTS assay; conditions: 120 h
[3] = molecular target: T1, Broad substrate specificity ATP-binding cassette transporter ABCG2 (Homo sapiens, UniProt Q9UNQ0); test: Reversal of BCRP-mediated drug resistant in human HEK293/R2 cells assessed as potentiation of topotecan-induced cytotoxicity at 1 uM after 5 days by MTS assay; assay type: cell-based; conditions: hek293/r2, 120 h
T1 sequence (Q9UNQ0 whole entry): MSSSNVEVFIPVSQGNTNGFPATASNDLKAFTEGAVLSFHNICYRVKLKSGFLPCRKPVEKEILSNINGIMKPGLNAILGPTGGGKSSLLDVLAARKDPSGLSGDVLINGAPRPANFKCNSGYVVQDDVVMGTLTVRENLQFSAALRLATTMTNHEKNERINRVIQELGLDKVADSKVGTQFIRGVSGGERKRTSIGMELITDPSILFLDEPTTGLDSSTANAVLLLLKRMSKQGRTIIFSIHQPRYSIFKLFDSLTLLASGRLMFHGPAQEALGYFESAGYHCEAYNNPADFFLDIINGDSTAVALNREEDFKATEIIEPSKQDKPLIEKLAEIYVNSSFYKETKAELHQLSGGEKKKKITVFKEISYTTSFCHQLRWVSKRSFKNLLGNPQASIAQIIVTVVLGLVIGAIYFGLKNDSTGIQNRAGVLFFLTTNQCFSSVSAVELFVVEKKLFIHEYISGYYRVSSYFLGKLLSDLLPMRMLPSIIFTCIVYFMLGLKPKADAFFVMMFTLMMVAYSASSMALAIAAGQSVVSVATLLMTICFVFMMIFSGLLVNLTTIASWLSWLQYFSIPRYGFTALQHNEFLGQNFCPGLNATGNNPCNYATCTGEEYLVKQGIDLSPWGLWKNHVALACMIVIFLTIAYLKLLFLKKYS

[4] = species on record: Homo sapiens; test: Reversal of p-glycoprotein-mediated drug resistant in human LCC-6/MDR cells assessed as potentiation of paclitaxel-induced cytotoxicity at 1 uM after 5 days by MTS assay; assay type: cell-based
Method in brief: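 LCC6MDR cells (6000/well, DMEM with 10% FBS) given paclitaxel over a range of doses, with or without 1 μM modulator, for 5 days at 37 °C; MTS read-out. IC50 from dose–response curves, and RF = IC50 without / IC50 with 1.0 μM modulator. N = 2–4 independent experiments, mean ± SEM.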

[5] = molecular target: Multidrug resistance-associated protein 1 (Homo sapiens, UniProt P33527); test: Reversal of MRP1-mediated drug resistant in human 2008/MRP1 cells assessed as potentiation of doxorubicin-induced cytotoxicity at 1 uM after 5 days by MTS assay; assay type: cell-based; conditions: 2008/mrp1, 120 h
Multidrug resistance-associated protein 1, sequence (P33527 whole entry): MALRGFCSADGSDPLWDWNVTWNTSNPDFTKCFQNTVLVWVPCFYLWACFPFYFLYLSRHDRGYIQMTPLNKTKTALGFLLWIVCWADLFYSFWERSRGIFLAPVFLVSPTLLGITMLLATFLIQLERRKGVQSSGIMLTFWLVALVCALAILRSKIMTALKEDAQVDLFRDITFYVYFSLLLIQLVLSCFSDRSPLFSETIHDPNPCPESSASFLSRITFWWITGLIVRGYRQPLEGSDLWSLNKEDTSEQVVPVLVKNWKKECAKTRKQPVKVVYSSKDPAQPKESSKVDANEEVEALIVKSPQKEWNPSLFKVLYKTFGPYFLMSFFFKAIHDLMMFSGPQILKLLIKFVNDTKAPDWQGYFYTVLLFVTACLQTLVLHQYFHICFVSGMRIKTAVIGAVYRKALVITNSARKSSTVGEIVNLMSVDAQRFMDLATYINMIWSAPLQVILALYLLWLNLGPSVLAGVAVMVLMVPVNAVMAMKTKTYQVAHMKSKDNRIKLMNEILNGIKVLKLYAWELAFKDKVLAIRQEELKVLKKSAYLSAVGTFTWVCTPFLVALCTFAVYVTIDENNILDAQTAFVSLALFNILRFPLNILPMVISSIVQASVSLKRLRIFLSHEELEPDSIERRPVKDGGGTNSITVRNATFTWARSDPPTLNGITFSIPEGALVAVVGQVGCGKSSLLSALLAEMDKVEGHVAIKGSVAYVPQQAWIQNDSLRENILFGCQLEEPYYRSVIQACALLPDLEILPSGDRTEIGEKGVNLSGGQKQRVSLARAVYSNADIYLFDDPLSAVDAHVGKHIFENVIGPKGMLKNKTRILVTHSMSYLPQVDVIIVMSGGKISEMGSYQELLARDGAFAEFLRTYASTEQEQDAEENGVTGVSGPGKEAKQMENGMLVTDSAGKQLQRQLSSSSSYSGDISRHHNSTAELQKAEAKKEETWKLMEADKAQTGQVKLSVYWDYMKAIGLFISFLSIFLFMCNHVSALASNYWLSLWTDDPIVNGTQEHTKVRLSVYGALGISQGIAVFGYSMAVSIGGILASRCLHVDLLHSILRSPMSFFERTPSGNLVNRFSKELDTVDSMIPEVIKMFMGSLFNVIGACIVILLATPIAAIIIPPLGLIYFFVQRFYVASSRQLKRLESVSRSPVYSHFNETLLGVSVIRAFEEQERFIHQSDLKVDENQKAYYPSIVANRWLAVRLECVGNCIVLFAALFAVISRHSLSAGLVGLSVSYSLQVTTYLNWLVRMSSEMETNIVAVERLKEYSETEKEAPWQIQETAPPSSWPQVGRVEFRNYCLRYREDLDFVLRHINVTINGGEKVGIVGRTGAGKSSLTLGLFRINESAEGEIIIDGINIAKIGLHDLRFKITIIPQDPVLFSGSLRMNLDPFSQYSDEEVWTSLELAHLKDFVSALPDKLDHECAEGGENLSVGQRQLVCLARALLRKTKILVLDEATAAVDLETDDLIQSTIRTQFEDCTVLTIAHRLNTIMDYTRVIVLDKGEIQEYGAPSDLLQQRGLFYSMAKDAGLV

[6] = system: L929; test: Cytotoxicity against mouse L929 cells after 5 days by MTS assay; assay type: cell-based; conditions: L929, 120 h; method in brief: as §1
[7] = molecular target: T1, Broad substrate specificity ATP-binding cassette transporter ABCG2; test: Reversal of BCRP-mediated drug resistant in human MCF7-MX100 cells assessed as potentiation of topotecan-induced cytotoxicity at 1 uM after 5 days by MTS assay; assay type: cell-based; conditions: mcf7-mx100, 120 h
[8] = system: NCI/ADR-RES; test: Modulation of p-glycoprotein-mediated drug resistant in human MCF7/ADR cells assessed as increase of daunomycin accumulation at 100 uM; assay type: cell-based

Row | Compound | pIC50 [1] | pIC50 [2] | fold change (FC) [3] | fold change (FC) [4] | fold change (FC) [5] | pIC50 [6] | fold change (FC) [7] | Activity [8] [%]
1 | COc1cc(OC)c2c(=O)c(OC)c(-c3ccc(OC)c(OC)c3)oc2c1 | < 4.00 | < 4.00 | 8.7 | 1.9 | 0.8 | < 4.00 | 7.9 | –
2 | COc1cc(OC)c2c(=O)c(O[C@@H]3O[C@H](CO[C@@H]4O[C@@H](C)[C@H](OC)[C@@H](OC)[C@H]4OC)[C@@H](OC)[C@H](OC)[C@H]3OC)c(-c3ccc(OC)c(OC)c3)oc2c1 | < 4.00 | < 4.00 | 1.5 | 1 | 1.4 | < 4.00 | 5.3 | –
3 | COc1cc(OC)c2c(=O)c(OCCn3cnc4c(N)ncnc43)c(-c3ccc(OC)c(OC)c3)oc2c1 | < 4.00 | < 4.00 | 1.2 | 1.1 | 0.8 | < 4.00 | 1.2 | –
4 | COc1cc(OC)c2c(=O)c(OCCOC(=O)c3cc(OC)c(OC)c(OC)c3)c(-c3ccc(OC)c(OC)c3)oc2c1 | < 4.00 | < 4.00 | 4.7 | 3.2 | 1.1 | < 4.00 | 2 | –
5 | COc1cc(OC)c2c(=O)c(OCCOC(=O)/C=C/c3cc(OC)c(OC)c(OC)c3)c(-c3ccc(OC)c(OC)c3)oc2c1 | < 4.00 | < 4.00 | 14 | 6 | 1.5 | < 4.00 | 9.1 | –
6 | COc1cc(OC)c2c(=O)c(OC(=O)c3cc(OC)c(OC)c(OC)c3)c(-c3ccc(OC)c(OC)c3)oc2c1 | < 4.10 | 4.06 | 5.8 | 2.1 | 0.9 | 4.13 | 9.6 | –
7 | COc1cc(OC)c2c(=O)c(OCCO)c(-c3ccc(OC)c(OC)c3)oc2c1 | < 4.00 | < 4.00 | 3.9 | 1.4 | 0.8 | < 4.00 | 1.5 | –
8 | COc1cc(O)c2c(=O)c(OC)c(-c3ccc(OC)c(OC)c3)oc2c1 [RETUSIN] | < 4.00 | < 4.00 | 13 | 3.7 | 0.7 | < 4.00 | 19.3 | –
9 | O=c1c(O)c(-c2ccc(O)c(O)c2)oc2cc(O)cc(O)c12 [QUERCETIN] | < 4.00 | < 4.00 | – | – | – | < 4.00 | – | 202
10 | COc1ccc(C(=O)OCCOc2c(-c3ccc(OC)c(OC)c3)oc3cc(OC)cc(OC)c3c2=O)cc1 | < 4.00 | < 4.00 | 12.1 | 11.3 | 1.5 | < 4.00 | 7.3 | –
11 | COc1cc(OC)c2c(=O)c(OCCn3cnc4c(=O)n(C)c(=O)n(C)c43)c(-c3ccc(OC)c(OC)c3)oc2c1 | < 4.00 | < 4.00 | 1.4 | 1.2 | 1 | < 4.00 | 1.4 | –
12 | COc1cc(OC)c2c(=O)c(OCCOC(=O)c3ccc(OC)c(OC)c3)c(-c3ccc(OC)c(OC)c3)oc2c1 | < 4.00 | < 4.00 | 4.6 | 6.4 | 1.2 | < 4.00 | 6.7 | –
13 | COc1cc(OC)c2c(=O)c(OCc3cc(OC)c(OC)c(OC)c3)c(-c3ccc(OC)c(OC)c3)oc2c1 | 4.84 | 4.33 | 11.3 | 9.6 | 1.2 | 4.75 | 4.7 | –
14 | C[C@@H]1O[C@@H](OC[C@H]2O[C@@H](Oc3c(-c4ccc(O)c(O)c4)oc4cc(O)cc(O)c4c3=O)[C@H](O)[C@@H](O)[C@@H]2O)[C@H](O)[C@H](O)[C@H]1O [RUTIN] | < 4.00 | < 4.00 | 1.3 | 0.9 | 1.2 | < 4.00 | 4.3 | –
15 | COc1cc(OC)c2c(=O)c(OCC(=O)c3ccc(OC)c(OC)c3)c(-c3ccc(OC)c(OC)c3)oc2c1 | < 4.00 | < 4.00 | 1.4 | 1.3 | 0.9 | < 4.00 | 1.4 | –
16 | COc1cc(OC)c2c(=O)c(O)c(-c3ccc(OC)c(OC)c3)oc2c1 | < 4.00 | < 4.00 | 3.3 | 1.7 | 0.7 | < 4.00 | 6 | –
17 | COc1cc(OC)c2c(=O)c(OCCOc3cc4c(Nc5ccc(F)c(Cl)c5)ncnc4cc3OC)c(-c3ccc(OC)c(OC)c3)oc2c1 | < 4.00 | < 4.00 | 4.3 | 1.5 | 1 | < 4.00 | 1.2 | –
18 | COc1ccc(CCN(C)CCCC(C#N)(c2ccc(OC)c(OC)c2)C(C)C)cc1OC (configuration not stated) | – | – | – | – | – | – | – | 229
